Assay outcomes deposited in PubChem BioAssay by Broad Institute.
Cneo AK release – Cryptococcus neoformans lysis via adenylate kinase release; lysis activity, % at 15 µM; C. neoformans lysis, adenylate kinase release luminescence, 4 h; normalised: neutral wells 0, clomiphene wells 100; 360,000 tested, 0.2% active;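 active = mean lysis activity across replicates of at least 80%, whatever share of replicates individually reach that level; inactive = mean lysis activity below 80%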
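Assay system: C. neoformans cells. Amount: yeast cell density of 5 × 10^6 cells/mL. Technique: AK luminescence. Buffer or medium: YPD. Times: static 4 h at 37 °C with compound, 1 h detection. Dosing: single-point compound dose. Read-out: lysis from increased AK signal.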
DENV2 CPE – protects cells from dengue virus 2 cytopathic effect; DENV2-infected cells, cytopathic effect rescue, plate reader; CPE inhibition, % at 9.99 µM; 350,000 tested, 1.7% active; AID 651640; in the data active = CPE inhibition above about 20%, passing the limit was not always enough; inconclusive = no clear call, values can overlap the other calls; tested in BHK-21 cells;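 also: 0% = median of neutral control wells and 100% = median of positive control wells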
CFTR F508del cor – correctors of CFTR F508del function in bronchial epithelial cells; CFBE cells, YFP halide quenching; stimulated with forskolin plus potentiator P3; % fluorescence drop versus neutral controls; activity (quench increase), % at 7.58 µM; 350,000 tested, 0.36% active; AID 720511;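 active = mean added fluorescence quench of at least 8% versus neutral control, with both replicates also reaching 8%; inconclusive = only one of the mean or replicate conditions met; inactive = mean below 8% and not both replicates reaching 8%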;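 also: cells transiently co-express mutant CFTR-F508del with the halide-sensitive YFP; corrector assay measuring rescue of mutant channel to the surface after 24 h compound exposure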
PDI turbidity – inhibitors of human protein disulfide isomerase; P07237; PDI insulin aggregation turbidity, A650, 90 min; inhibition, % at 10 µM; 350,000 tested, 0.052% active; AID 588391;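 active = mean inhibition across replicates of 30% or more, whatever share of single replicates reach that level; inconclusive = mean inhibition below 30% while every single replicate reaches 30%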
Target sequence (P07237 whole entry, looked up): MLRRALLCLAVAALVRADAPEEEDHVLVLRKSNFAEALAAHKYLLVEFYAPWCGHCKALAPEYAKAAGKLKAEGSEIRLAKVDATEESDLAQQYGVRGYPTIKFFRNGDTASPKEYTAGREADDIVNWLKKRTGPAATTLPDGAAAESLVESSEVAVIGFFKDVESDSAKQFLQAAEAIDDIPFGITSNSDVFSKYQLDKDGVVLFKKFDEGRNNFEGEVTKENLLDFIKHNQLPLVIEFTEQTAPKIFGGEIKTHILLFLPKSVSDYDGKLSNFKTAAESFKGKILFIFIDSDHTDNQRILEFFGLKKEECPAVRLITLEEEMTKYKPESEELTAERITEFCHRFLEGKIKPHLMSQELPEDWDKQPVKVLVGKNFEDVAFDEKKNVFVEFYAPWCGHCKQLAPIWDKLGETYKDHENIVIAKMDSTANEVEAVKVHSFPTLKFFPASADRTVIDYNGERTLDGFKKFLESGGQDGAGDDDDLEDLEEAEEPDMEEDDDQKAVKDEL
Statin myotox sup – protects C2C12 myotubes from simvastatin toxicity | ATP luminescence, 48 h; scaled: DMSO 0, geranylgeraniol control 100 | rescue of ATP level, % at 7.49 µM | 330,000 tested, 0.78% active | AID 602340;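 active = mean ATP rescue above about 67%, or every replicate alone reaching that limit, limit read from the data, passing the limit was not always enough; inconclusive = no clear call, values can overlap the other calls; inactive = mean under the limit and some replicate under it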;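 also: myotubes were challenged with 10 µM simvastatin during compound exposure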
ERp5 block – inhibitors of human ERp5. Q15084. ERp5 insulin aggregation, absorbance 650 nm, 90 min. inhibition, % at 9.99 µM. 350,000 tested, 0.05% active. AID 651711;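 active = mean replicate inhibition above about 25%, with every replicate also reaching it, limit read from the data, passing the limit was not always enough; inconclusive = only one of those two criteria met; inactive = neither criterion met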
The depositor's hits bear a star; ? = inconclusive; . = not tested or not shown. An excerpt weighted towards active compounds, which were near 2.3% of everything screened.

SMILES	Cneo AK release	DENV2 CPE	CFTR F508del cor	PDI turbidity	Statin myotox sup	ERp5 block
Oc1c(N=Nc2ccc(F)cc2)ccc2ccccc12	6	-6	-2	-9	22	-4
O=C(Nc1ccc(F)cc1)N[C@H]1C=C[C@@H](CC(=O)N2CCCCC2)O[C@@H]1CO	-5	2	2	.	1	-1
O=S(=O)(Nc1nc(SCc2ccc(Cl)cc2)n[nH]1)c1ccc(F)cc1	-3	29*	1	1	.	-1
COCCn1c(N)c(C(=O)Nc2sc3c(c2C(=O)OC)CCCC3)c2nc3ccccc3nc21	1	.	.	-2	99*	.
CCC(=O)Nc1ccc2c(c1)C(=O)N(C)C[C@@H](OC)[C@H](C)CN(C(=O)C1CC1)[C@H](C)CO2	2	2	0	.	5	10
COc1ccc(N2CCN(C(=O)c3ccc4c(c3)CCN4S(=O)(=O)c3ccccc3)CC2)cc1	-1	4	0	2	134*	-8
COc1cc(C(=O)Nc2ccc(C)cc2)c2ccccc2n1	0	2	11*	-4	-58	1
Cc1ccc(C(=O)N/N=C/c2cc(Br)ccc2O)cn1	-5	11	12*	0	12	1
COc1cccc(NC(=O)N2C[C@H](O)COC[C@@H]3O[C@H](CC(=O)NC4Cc5ccccc5C4)CC[C@H]32)c1	0	-1	1	.	3	3
COc1ccc(-c2ccc([C@@H]3[C@@H](CO)N4CCCCN(CC5CCOCC5)C[C@H]34)cc2)cc1	-1	48*	1	.	3	-5
COc1ccc(-c2ccccc2)cc1NC(=O)c1cccs1	-5	49*	.	-2	-19	3
COc1ccc(S(=O)(=O)Nc2cccc3c2O[C@@H](CN(C)S(=O)(=O)c2ccc(Cl)cc2)[C@@H](C)CN([C@@H](C)CO)C3=O)cc1	0	-7	-1	.	-55	1
C[C@H](NC(=O)C[C@@H]1C[C@@H]2c3cc(NC(=O)CC4CC4)ccc3O[C@@H]2[C@@H](CO)O1)c1ccccc1	0	3	0	.	-1	0
Nc1c(C(=O)c2ccc(Cl)cc2)sc2nsc(SCCN3CCOCC3)c12	0	-9	-2	-5	-19	3
C[C@@H]1CCCCO[C@@H](CN(C)C(=O)C2CCCCC2)[C@@H](C)CN([C@@H](C)CO)C(=O)c2cc(NC(=O)Nc3ccc(F)cc3)ccc2O1	1	21*	0	.	.	-1
C[C@H](CO)N1C[C@H](C)[C@@H](CN(C)Cc2ccc(Oc3ccccc3)cc2)Oc2ccc(NS(=O)(=O)c3cn(C)cn3)cc2CC1=O	110*	-17	0	.	-1	-4
CN1C(=O)c2cccc3c(N(C)C)ccc(c23)C1=O	-3	6	0	0	2	-6
Cc1noc(C)c1NC(=O)Nc1ccc2c(c1)C(=O)N([C@@H](C)CO)C[C@H](C)[C@H](CN(C)C(=O)Nc1ccc(F)cc1)O2	0	-1	0	.	-9	2
COc1ccc(S(=O)(=O)N(C)C[C@@H]2OCCCC[C@@H](C)Oc3ccc(NS(=O)(=O)c4ccc(F)cc4)cc3C(=O)N([C@H](C)CO)C[C@@H]2C)cc1	1	6	-2	.	2	-3
C/C=C/c1ccc([C@H]2[C@H]3CN(S(=O)(=O)c4cccc(F)c4)CC(=O)N3[C@H]2CO)cc1	.	30*	-1	.	.	-4
CCC(=O)N1[C@H](CO)[C@H]2c3ccccc3N(C(=O)c3cccc(OC)c3)C[C@H]21	-8	.	2	.	31	.
O=[N+]([O-])c1ccccc1S(=O)(=O)Nc1ccc(S(=O)(=O)N2CCOCC2)cc1	0	31*	5	-4	7	7
COC(=O)/C=C/c1ccccc1S(=O)(=O)N(Cc1ccccc1)Cc1ccco1	3	.	8.3*	-5	-1	.
COc1ccc2c3c(n(C)c2c1)[C@@H](CO)N(C(C)=O)CC31CN(C(=O)Nc2ccc(F)cc2)C1	.	4	-1	.	.	-5
CCOC(=O)c1[nH]c(C)c(C(=O)OCC(=O)N2CC(=O)Nc3ccccc32)c1C	-2	71*	1	1	.	-1
SMILES	Cneo AK release	DENV2 CPE	CFTR F508del cor	PDI turbidity	Statin myotox sup	ERp5 block
N#C[C@H]1[C@@H](c2ccc(-c3ccccc3F)cc2)[C@H](CO)N1C(=O)C1CC1	-1	-2	1	.	-52	0
CCC(=O)N[C@H]1C=C[C@H](CC(=O)NCC2CCCCC2)O[C@@H]1CO	89*	-13	-1	.	-4	1
CN1C(=O)c2cc(NS(C)(=O)=O)ccc2OC[C@H]2O[C@@H](CC(=O)NC3CCCCC3)CC[C@@H]21	2	1	.	.	-3	4
C[C@@H]1CN([C@H](C)CO)C(=O)Cc2cc(NC(=O)C3CCCCC3)ccc2O[C@@H]1CN(C)CC1CC1	-4	3	1	.	-20	6
COCCn1nnnc1CN(CCc1ccccc1)Cc1cc2cc(OC)ccc2[nH]c1=O	.	.	.	-4	11	.
CC(C)(C)SCCNC(=O)CN(c1ccc(F)cc1)S(=O)(=O)c1ccccc1	210*	0	-2	-3	8	-65
COc1ccc(C(=O)/C=C/c2ccc(N(C)C)cc2)c(OC)c1	-2	2	18*	-10	.	1
COc1ccccc1S(=O)(=O)N1CC[C@H]2[C@H](CO)Nc3ccc(-c4ccccc4F)cc3[C@H]21	3	21*	2	.	-9	1
Clc1ccc2nc(CSc3nncn3-c3ccccc3)cn2c1	4	.	.	5	2	.
COc1ccc2c3c([nH]c2c1)[C@H](CO)N(C(C)=O)CC31CN(C(=O)c2cccc(F)c2)C1	.	83*	1	.	.	.
C[C@@H]1CN([C@H](C)CO)C(=O)Cc2cc(NC(=O)C3CCCCC3)ccc2O[C@H]1CN(C)Cc1ccc(Oc2ccccc2)cc1	-3	-9	1	.	?	2
COc1ccc(S(=O)(=O)N2CCC3(CC2)CN(C(=O)c2cccnc2)[C@@H](CO)c2c3c3ccc(OC)cc3n2C)cc1	.	7	1	.	.	-11
Nc1nc(NCc2ccccc2)nc(NCc2ccccc2)c1[N+](=O)[O-]	3	.	.	2	.	.
CC(C)C#Cc1cnc2c(c1)C(=O)N([C@H](C)CO)C[C@H](C)[C@H](CN(C)Cc1cncnc1)O2	-6	19	2	.	-12	2
COc1ccc(-c2ccccc2[C@@H]2[C@H](C#N)N(C(=O)C3CC3)[C@H]2CO)cc1	.	45*	1	.	.	0
COc1ccc(S(=O)(=O)N2CC3(CN(Cc4ccccc4OC)[C@@H](CO)c4[nH]c5cc(OC)ccc5c43)C2)cc1	.	10	0	.	.	.
O=C(N[C@H]1CC[C@H](CCn2cc(C3(O)CCCC3)nn2)O[C@H]1CO)C1CCOCC1	46	32*	4	.	-12	-4
CS(=O)(=O)c1ncc(Cl)c(C(=O)Nc2ccc(N3CCOCC3)cc2)n1	.	.	.	10	.	.
